The record followed here is ChEMBL document CHEMBL1817561, “5a-Carba-β-D-glucopyranose derivatives as novel sodium-dependent glucose cotransporter 2 (SGLT2) inhibitors for the treatment of type 2 diabetes” (Bioorg Med Chem, 2011).

A word on the IC50: it is the point on the concentration scale where inhibition reaches its midpoint.

Structures are written as SMILES. Active and inactive are the calls of the source. The calls are words filed in the database; no cut-off is given here.

The first experiment concerns Mus musculus. Kind of experiment: Antidiabetic activity in db/db mouse assessed as reduction of blood glucose level at 100 mg/kg, po after 8 hrs by hexokinase method. It counts as functional, organism-based. The arrangement: dose 100 mg/kg. Summed up: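 Male db/db mice on regular chow; single oral gavage dose of 100 mg/kg as homogeneous suspension in 0.5% carboxymethylcellulose sodium. Blood sampled before dosing and at 1, 2, 4, 6, 8, 10 and 24 h; glucose measured by hexokinase method.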
Regarding `CCOC(=O)OC[C@H]1O[C@@H](Oc2ccccc2Cc2ccc(OC)cc2)[C@H](O)[C@@H](O)[C@@H]1O` [SERGLIFLOZIN ETABONATE], the outcome was Active.
Consider `COc1ccc(Cc2ccccc2O[C@@H]2C[C@H](CO)[C@@H](O)[C@H](O)[C@H]2O)cc1`, for which the result was Active.

The target in the next experiment is T1, Sodium/glucose cotransporter 2 (Homo sapiens, UniProt P31639).
T1 sequence (P31639 whole entry): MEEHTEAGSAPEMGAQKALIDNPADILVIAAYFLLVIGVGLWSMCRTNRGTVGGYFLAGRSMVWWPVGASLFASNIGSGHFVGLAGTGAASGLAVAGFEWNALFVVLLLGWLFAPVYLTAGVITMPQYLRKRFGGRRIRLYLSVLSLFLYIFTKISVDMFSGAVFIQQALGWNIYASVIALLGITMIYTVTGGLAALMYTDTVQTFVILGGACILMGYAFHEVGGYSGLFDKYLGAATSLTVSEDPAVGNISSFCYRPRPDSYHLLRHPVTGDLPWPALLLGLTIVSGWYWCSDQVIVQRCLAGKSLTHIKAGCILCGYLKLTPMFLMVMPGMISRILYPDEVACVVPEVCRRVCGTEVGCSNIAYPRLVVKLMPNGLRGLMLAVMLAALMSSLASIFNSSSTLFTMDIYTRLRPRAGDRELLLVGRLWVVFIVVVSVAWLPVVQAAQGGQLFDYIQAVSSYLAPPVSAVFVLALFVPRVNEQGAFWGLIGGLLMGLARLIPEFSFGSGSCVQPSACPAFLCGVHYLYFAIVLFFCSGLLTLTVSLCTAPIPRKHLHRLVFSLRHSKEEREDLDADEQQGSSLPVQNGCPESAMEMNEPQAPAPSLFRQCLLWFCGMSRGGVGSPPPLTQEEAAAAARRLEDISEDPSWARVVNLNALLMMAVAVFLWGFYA
Kind of experiment: Inhibition of human SGLT2 expressed in CHO cells assessed as [14C]AMG uptake after 45 mins. Type of experiment: cell-based. Summed up:
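Cells incubated 45 min in reaction buffer with compound plus 1 mM AMG containing [14C]AMG; uptake read as radioactivity in cell lysates. IC50 from four-parameter logistic curve fit; means of multiple independent experiments, with phlorizin and reference standard included in every run.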
As for `CCOc1ccc(Cc2ccccc2O[C@@H]2C[C@H](CO)[C@@H](O)[C@H](O)[C@H]2O)cc1`, the IC50 came out at 110 nM.
Same read-out and setting: the same measure for `CCOC(=O)OC[C@H]1O[C@@H](Oc2ccccc2Cc2ccc(OC)cc2)[C@H](O)[C@@H](O)[C@@H]1O` [SERGLIFLOZIN ETABONATE]: 260 nM; for `OC[C@H]1C[C@@H](Oc2ccccc2Cc2ccc(C(F)(F)F)cc2)[C@H](O)[C@@H](O)[C@@H]1O`: 120 nM.
Still for that read-out and setting: the same measure for `CC(C)c1ccc(Cc2ccccc2O[C@@H]2C[C@H](CO)[C@@H](O)[C@H](O)[C@H]2O)cc1`: 150 nM; for `Cc1ccc(Cc2ccccc2O[C@@H]2C[C@H](CO)[C@@H](O)[C@H](O)[C@H]2O)cc1`: 59 nM.
Turning to `OC[C@H]1C[C@@H](Oc2ccccc2Cc2ccccc2)[C@H](O)[C@@H](O)[C@@H]1O`, the half-inhibitory concentration (IC50) was 690 nM.
For `OC[C@H]1C[C@@H](Oc2ccccc2Cc2ccc(Cl)cc2)[C@H](O)[C@@H](O)[C@@H]1O`, the IC50 was found to be 150 nM.
Same read-out and setting: the same measure for `C=Cc1ccc(Cc2ccccc2O[C@@H]2C[C@H](CO)[C@@H](O)[C@H](O)[C@H]2O)cc1`: 29 nM; for `OC[C@H]1C[C@@H](Oc2ccccc2Cc2ccc(O)cc2)[C@H](O)[C@@H](O)[C@@H]1O`: 290 nM.
The same measure, in the same setting: the same measure for `CSc1ccc(Cc2ccccc2O[C@@H]2C[C@H](CO)[C@@H](O)[C@H](O)[C@H]2O)cc1`: 19 nM; for `COc1ccc(Cc2ccccc2O[C@@H]2O[C@H](CO)[C@@H](O)[C@H](O)[C@H]2O)cc1` [SERGLIFLOZIN A]: 4.8 nM.
Same read-out and setting: the same measure for `CCCc1ccc(Cc2ccccc2O[C@@H]2C[C@H](CO)[C@@H](O)[C@H](O)[C@H]2O)cc1`: 120 nM; for `CCc1ccc(Cc2ccccc2O[C@@H]2C[C@H](CO)[C@@H](O)[C@H](O)[C@H]2O)cc1`: 28 nM; for `OC[C@H]1C[C@@H](Oc2ccccc2Cc2ccc(F)cc2)[C@H](O)[C@@H](O)[C@@H]1O`: 630 nM.
As to `OC[C@H]1C[C@@H](Oc2ccccc2Cc2ccc(C3CC3)cc2)[C@H](O)[C@@H](O)[C@@H]1O`, the concentration for half-maximal inhibition (IC50) stood at 11 nM.
Regarding `COc1ccc(Cc2ccccc2O[C@@H]2C[C@H](CO)[C@@H](O)[C@H](O)[C@H]2O)cc1`, the concentration for half-maximal inhibition (IC50) is 42 nM.
